# Reference: ChEMBL document CHEMBL5303300, “EUbOPEN Chemogenomics Library - Multiplex” (2023)
# “And” between values parts separate entries of the source, which are not always exact repeats. Equal values may be shown once.
# Test system: HEK-293T
# Assay: Multiplex assay against HEK293T
# Assay type: toxicity, cell-based
# Settings: human, number of replicates 2
# Procedure, shortened: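 Live cells were stained at seeding with Hoechst33342, BioTracker Green Microtubule Cytoskeleton Dye, MitoTracker Red and Annexin V Alexa Fluor 680, then imaged on a CQ1 microscope at 37°C and 5% CO2 after compound addition. CellPathfinder machine-learning gating split cells into Hoechst high-intensity objects or normal cells. Normal cells were split into healthy, pyknosed or fragmented nuclei, and pyknosed cells into mitotic or apoptotic. Tubulin, mitochondrial-mass and membrane-permeability phenotypes are per cents of healthy-nucleus cells.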
# [1] = 12 h, 10 µM, compound concentration 10 uM
# [2] = 24 h, 10 µM, compound concentration 10 uM
# [3] = 48 h, 10 µM, compound concentration 10 uM
# [4] = 12 h, 1 µM, compound concentration 1 uM
# [5] = 24 h, 1 µM, compound concentration 1 uM
# [6] = 48 h, 1 µM, compound concentration 1 uM
smiles,measurement,setting,value
C[C@@H]1CC[C@@]2(OC1)O[C@H]1[C@@H](O)[C@H]3[C@@H]4CC[C@H]5C[C@@H](O[C@@H]6O[C@H](CO)[C@H](O[C@@H]7O[C@H](CO)C(O)[C@H](O[C@@H]8OC[C@@H](O)[C@H](O)[C@H]8O)[C@H]7O[C@@H]7O[C@H](CO)[C@H](O)[C@H](O[C@@H]8O[C@H](CO)[C@@H](O)[C@H](O)[C@H]8O)[C@H]7O)[C@H](O)[C@H]6O)[C@H](O)C[C@]5(C)[C@H]4CC[C@]3(C)[C@H]1[C@@H]2C (stereo not given in full) [DIGITONIN],Population Apoptotic (%),[1],61% and 33% and 40% and 57%
same,Population Fragmented Nuclei (%),[1],7% and 2% and 3% and 6%
same,Population Healthy Nuclei (%),[1],79% and 88% and 83% and 81%
same,Population Hoechst High Intensity Objects (%),[1],10% and 5% and 4% and 8%
same,Population Membrane Permeable-Phenotype (%),[1],1% and 3%
same,Population Mitochondria Different-Phenotype (%),[1],14% and 13% and 16% and 17%
same,Population Mitotic Cells (%),[1],38% and 66% and 59% and 42%
same,Population Normal (%),[1],89% and 94% and 95% and 91%
same,Population Pyknosed Nuclei (%),[1],13% and 8% and 12% and 11%
same,Population Tubulin-Different-Phenotype (%),[1],50% and 43% and 44% and 49%
same,Total Cell Count,[1],558 and 637 and 534 and 641
same,Population Apoptotic (%),[2],44% [middle of 4 runs]
same,Population Fragmented Nuclei (%),[2],5% and 8% and 2% and 10%
same,Population Healthy Nuclei (%),[2],86% and 81% and 90%
same,Population Hoechst High Intensity Objects (%),[2],7% and 9% and 6% and 8%
same,Population Membrane Permeable-Phenotype (%),[2],3% and 2%
same,Population Mitochondria Different-Phenotype (%),[2],4% and 2% and 7% and 3%
same,Population Mitotic Cells (%),[2],67% and 34% and 68% and 55%
same,Population Normal (%),[2],92% and 90% and 93% and 91%
same,Population Pyknosed Nuclei (%),[2],8% and 9% and 6%
same,Population Tubulin-Different-Phenotype (%),[2],26% and 22% and 28% and 17%
same,Total Cell Count,[2],1037 and 963 and 742 and 1134
same,Population Apoptotic (%),[3],13% and 14% and 23% and 21%
same,Population Fragmented Nuclei (%),[3],13% and 15% and 10% and 17%
same,Population Healthy Nuclei (%),[3],83% and 79% and 85% and 80%
same,Population Hoechst High Intensity Objects (%),[3],10% and 9% and 11%
same,Population Membrane Permeable-Phenotype (%),[3],5% and 3% and 2%
same,Population Mitochondria Different-Phenotype (%),[3],0%
same,Population Mitotic Cells (%),[3],86% and 85% and 76% and 78%
same,Population Normal (%),[3],89% and 90% and 88%
same,Population Pyknosed Nuclei (%),[3],3% and 4% and 2%
same,Population Tubulin-Different-Phenotype (%),[3],13% and 5% and 14% and 6%
same,Total Cell Count,[3],2746 and 2725 and 1654 and 2990
Cn1cc(-n2cnc3c(NCc4nc5cc(Cl)c(Cl)cc5[nH]4)nc(N4CCOCC4)nc32)cn1,Population Apoptotic (%),[4],69% and 59%
same,Population Fragmented Nuclei (%),[4],3% and 5%
same,Population Healthy Nuclei (%),[4],76% and 75%
same,Population Hoechst High Intensity Objects (%),[4],16% and 17%
same,Population Membrane Permeable-Phenotype (%),[4],3% and 1%
same,Population Mitochondria Different-Phenotype (%),[4],65% and 66%
same,Population Mitotic Cells (%),[4],30% and 40%
same,Population Normal (%),[4],83% and 82%
same,Population Pyknosed Nuclei (%),[4],20% and 19%
same,Population Tubulin-Different-Phenotype (%),[4],83% and 84%
same,Total Cell Count,[4],293 and 335
same,Population Apoptotic (%),[1],71% and 65%
same,Population Fragmented Nuclei (%),[1],4% and 2%
same,Population Healthy Nuclei (%),[1],78% and 76%
same,Population Hoechst High Intensity Objects (%),[1],18% and 12%
same,Population Membrane Permeable-Phenotype (%),[1],1% and 2%
same,Population Mitochondria Different-Phenotype (%),[1],77% and 73%
same,Population Mitotic Cells (%),[1],28% and 34%
same,Population Normal (%),[1],81% and 87%
same,Population Pyknosed Nuclei (%),[1],16% and 20%
same,Population Tubulin-Different-Phenotype (%),[1],95% and 96%
same,Total Cell Count,[1],262 and 266
same,Population Apoptotic (%),[5],72% and 66%
same,Population Fragmented Nuclei (%),[5],2% and 4%
same,Population Healthy Nuclei (%),[5],72% and 74%
same,Population Hoechst High Intensity Objects (%),[5],25% and 27%
same,Population Membrane Permeable-Phenotype (%),[5],3% and 0%
same,Population Mitochondria Different-Phenotype (%),[5],75% and 82%
same,Population Mitotic Cells (%),[5],27% and 33%
same,Population Normal (%),[5],74% and 72%
same,Population Pyknosed Nuclei (%),[5],25% and 20%
same,Population Tubulin-Different-Phenotype (%),[5],78% and 89%
same,Total Cell Count,[5],256 and 257
same,Population Apoptotic (%),[2],69% and 85%
same,Population Fragmented Nuclei (%),[2],2% and 5%
same,Population Healthy Nuclei (%),[2],81% and 80%
same,Population Hoechst High Intensity Objects (%),[2],21% and 11%
same,Population Membrane Permeable-Phenotype (%),[2],2% and 0%
same,Population Mitochondria Different-Phenotype (%),[2],87% and 88%
same,Population Mitotic Cells (%),[2],30% and 14%
same,Population Normal (%),[2],78% and 88%
same,Population Pyknosed Nuclei (%),[2],15% and 13%
same,Population Tubulin-Different-Phenotype (%),[2],92% and 95%
same,Total Cell Count,[2],217
same,Population Apoptotic (%),[6],69% and 62%
same,Population Fragmented Nuclei (%),[6],7% and 6%
same,Population Healthy Nuclei (%),[6],69% and 74%
same,Population Hoechst High Intensity Objects (%),[6],20% and 29%
same,Population Membrane Permeable-Phenotype (%),[6],5% and 1%
same,Population Mitochondria Different-Phenotype (%),[6],66% and 78%
same,Population Mitotic Cells (%),[6],30% and 37%
same,Population Normal (%),[6],79% and 70%
same,Population Pyknosed Nuclei (%),[6],22% and 19%
same,Population Tubulin-Different-Phenotype (%),[6],75% and 87%
same,Total Cell Count,[6],308 and 317
same,Population Apoptotic (%),[3],70% and 84%
same,Population Fragmented Nuclei (%),[3],5%
same,Population Healthy Nuclei (%),[3],78% and 70%
same,Population Hoechst High Intensity Objects (%),[3],17% and 11%
same,Population Membrane Permeable-Phenotype (%),[3],1% and 2%
same,Population Mitochondria Different-Phenotype (%),[3],89% and 87%
same,Population Mitotic Cells (%),[3],29% and 16%
same,Population Normal (%),[3],82% and 88%
same,Population Pyknosed Nuclei (%),[3],16% and 23%
same,Population Tubulin-Different-Phenotype (%),[3],94% and 93%
same,Total Cell Count,[3],275 and 237
CN1CCCN(C(=O)c2cccc(-c3ccc(/C=C4/C(=O)Nc5ccc(Cl)cc54)o3)c2)CC1,Population Apoptotic (%),[4],58% and 72%
same,Population Fragmented Nuclei (%),[4],4%
same,Population Healthy Nuclei (%),[4],88% and 86%
same,Population Hoechst High Intensity Objects (%),[4],6%
same,Population Membrane Permeable-Phenotype (%),[4],3% and 2%
same,Population Mitochondria Different-Phenotype (%),[4],8% and 12%
same,Population Mitotic Cells (%),[4],41% and 27%
same,Population Normal (%),[4],93%
same,Population Pyknosed Nuclei (%),[4],6% and 9%
same,Population Tubulin-Different-Phenotype (%),[4],60% and 45%
same,Total Cell Count,[4],923 and 535
same,Population Apoptotic (%),[1],67% and 62%
same,Population Fragmented Nuclei (%),[1],2% and 1%
same,Population Healthy Nuclei (%),[1],86% and 92%
same,Population Hoechst High Intensity Objects (%),[1],5% and 6%
same,Population Membrane Permeable-Phenotype (%),[1],7% and 4%
same,Population Mitochondria Different-Phenotype (%),[1],38% and 32%
same,Population Mitotic Cells (%),[1],32% and 37%
same,Population Normal (%),[1],94% and 93%
same,Population Pyknosed Nuclei (%),[1],11% and 6%
same,Population Tubulin-Different-Phenotype (%),[1],94% and 96%
same,Total Cell Count,[1],365 and 416
same,Population Apoptotic (%),[5],57% and 72%
same,Population Fragmented Nuclei (%),[5],7% and 6%
same,Population Healthy Nuclei (%),[5],86% and 85%
same,Population Hoechst High Intensity Objects (%),[5],9%
same,Population Membrane Permeable-Phenotype (%),[5],2% and 1%
same,Population Mitochondria Different-Phenotype (%),[5],1% and 3%
same,Population Mitotic Cells (%),[5],42% and 27%
same,Population Normal (%),[5],90%
same,Population Pyknosed Nuclei (%),[5],6% and 8%
same,Population Tubulin-Different-Phenotype (%),[5],18% and 20%
same,Total Cell Count,[5],1009 and 610
same,Population Apoptotic (%),[2],64% and 56%
same,Population Fragmented Nuclei (%),[2],4% and 2%
same,Population Healthy Nuclei (%),[2],79% and 90%
same,Population Hoechst High Intensity Objects (%),[2],2% and 4%
same,Population Membrane Permeable-Phenotype (%),[2],7% and 8%
same,Population Mitochondria Different-Phenotype (%),[2],34% and 29%
same,Population Mitotic Cells (%),[2],35% and 43%
same,Population Normal (%),[2],97% and 95%
same,Population Pyknosed Nuclei (%),[2],16% and 7%
same,Population Tubulin-Different-Phenotype (%),[2],84% and 87%
same,Total Cell Count,[2],402 and 421
same,Population Apoptotic (%),[6],43% and 64%
same,Population Fragmented Nuclei (%),[6],16% and 12%
same,Population Healthy Nuclei (%),[6],81% and 84%
same,Population Hoechst High Intensity Objects (%),[6],6% and 5%
same,Population Membrane Permeable-Phenotype (%),[6],0%
same,Population Mitochondria Different-Phenotype (%),[6],1% and 4%
same,Population Mitotic Cells (%),[6],56% and 35%
same,Population Normal (%),[6],93% and 94%
same,Population Pyknosed Nuclei (%),[6],2%
same,Population Tubulin-Different-Phenotype (%),[6],14% and 15%
same,Total Cell Count,[6],1019 and 606
same,Population Apoptotic (%),[3],60% and 55%
same,Population Fragmented Nuclei (%),[3],6%
same,Population Healthy Nuclei (%),[3],46% and 55%
same,Population Hoechst High Intensity Objects (%),[3],7% and 3%
same,Population Membrane Permeable-Phenotype (%),[3],3% and 2%
same,Population Mitochondria Different-Phenotype (%),[3],50% and 38%
same,Population Mitotic Cells (%),[3],39% and 44%
same,Population Normal (%),[3],92% and 96%
same,Population Pyknosed Nuclei (%),[3],47% and 38%
same,Population Tubulin-Different-Phenotype (%),[3],77% and 76%
same,Total Cell Count,[3],403 and 446
